A selection: hits, their analogues and other compounds. The true share with any hit is near 2.5%.
MBD2 inh: MBD2-methylated oligo binding inhibition | AID 686964 | TR-FRET, MBD2 binding to methylated oligonucleotide | inhibition, % at 4.4 µM | actives 0.31% (n = 370,000) | Q9UBB5; in the data active = inhibition above about 13%
Arr AP2 block: blocks beta-arrestin peptide binding to AP2 adaptin. FITC-arrestin peptide / GST-AP2 beads, flow cytometry; AP2 beta2 appendage carries R879A mutation. inhibition, % at 10 µM. actives 0.31% (n = 340,000);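 active = inhibition above a set limit, near 3 SD of compounds lacking own fluorescence, cut at about 54% in these data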;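 also: plate controls were DMSO wells for no effect and 5 µM unlabelled arrestin peptide for full effect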
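System: GST-AP2 R879A glutathione beads; medium: PBS, Tween 20 0.05%, BSA 0.1%; reagent: fluorescein-tagged arrestin peptide at 50 nM final; schedule: pre-incubation 12 min, peptide binding 1 h, room temperature; detection: flow cytometry, FL1 (488/535 nm); read-out: inhibition as reduced fluorescein signal on beads, percent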
B2AR ag: activates human beta-2 adrenergic receptor causing internalization. response, % (no concentration beside the values). Am2.2-beta2AR cells, FAP receptor internalization, flow cytometry. P07550. actives 0.43% (n = 340,000);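 active = response above a set limit, near 3 SD of response in nonfluorescent compounds, cut at about 42% in these data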
Target sequence (P07550 whole entry, looked up): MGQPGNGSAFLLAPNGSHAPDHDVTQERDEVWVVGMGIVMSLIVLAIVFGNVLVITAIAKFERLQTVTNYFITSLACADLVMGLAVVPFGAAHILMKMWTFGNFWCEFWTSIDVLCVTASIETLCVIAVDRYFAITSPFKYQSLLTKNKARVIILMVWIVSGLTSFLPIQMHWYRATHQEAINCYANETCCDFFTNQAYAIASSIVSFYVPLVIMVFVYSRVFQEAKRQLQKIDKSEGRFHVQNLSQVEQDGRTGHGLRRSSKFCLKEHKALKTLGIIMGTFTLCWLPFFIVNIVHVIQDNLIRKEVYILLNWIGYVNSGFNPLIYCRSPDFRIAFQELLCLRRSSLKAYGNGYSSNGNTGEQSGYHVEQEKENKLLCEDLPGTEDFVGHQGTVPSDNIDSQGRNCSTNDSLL
Rin1-Abl PPI inh: inhibitors of human Rin1-Abl protein interaction; TR-FRET Rin1/Abl binding, biochemical; actives 0.4% (n = 360,000); inhibition, % at 7.35 µM; in the data active = inhibition above about 5%, passing the limit was not always enough
ABHD5 PLIN5 PPI: inhibitors of human ABHD5-perilipin-5 interaction. inhibition, % at 4 µM. AID 602281. actives 0.78% (n = 360,000). Split G. princeps luciferase complementation, luminescence, 4 h. Q00G26+Q8WTS1;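 active = inhibition above the mean inhibition across every tested compound plus 3 SD, cut at about 22% in these data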;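 also: 0% = DMSO only wells and the 100% control is not disclosed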
UHRF1 binding: UHRF1 methyl-DNA binding inhibition | Q96T88 | actives 0.75% (n = 370,000) | UHRF1 binding to methylated oligo, TR-FRET | inhibition, % at 4.4 µM;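 also: UHRF1 SRA domain binding a hemimethylated CpG hairpin DNA probe; 0% = median of test compound wells and 100% = reference inhibitor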
Rin1 Abl conf: Rin1-Abl interaction inhibition confirmation; inhibition, % at 7.35 µM; actives 49% (n = 1,300); shares compounds with Rin1-Abl PPI inh; TR-FRET Rin1-Abl binding, purified proteins; in the data active = inhibition above about 6.5%
GFP quencher: counter-screen for Rin1-Abl inhibitors: GFP fluorescence quenchers | actives 8.5% (n = 1,300) | shares compounds with Rin1-Abl PPI inh | AID 602125 | inhibition, % at 6.75 µM | inhibitors/quenchers counterscreen; in the data active = inhibition above about 6.5%;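 also: ABL1-eGFP fusion protein alone without its partner RIN1-SBP; 0% = protein with vehicle and 100% = wells lacking protein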
ABHD5-PLIN5 conf: ABHD5-PLIN5 interaction inhibition, confirmed; shares compounds with ABHD5 PLIN5 PPI; biochemical ABHD5-PLIN5 interaction, luminescence; inhibition, % at 4 µM; actives 67% (n = 2,200); in the data active = inhibition above about 23%;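 also: 0% = DMSO vehicle wells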
HNF4 split-luc: counter-screen for ABHD5-PLIN5 inhibitors: HNF4 split-luciferase; shares compounds with ABHD5 PLIN5 PPI; HNF4 dimerization, luminescence, biochemical; inhibition, % at 4 µM; actives 77% (n = 2,200); AID 651674;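 active = mean inhibition across replicate wells exceeding the computed hit threshold, cut at about 13% in these data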;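 also: light from luciferase halves that rejoin when HNF4 fusion proteins dimerize; 0% = DMSO only wells and the 100% control is not given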
UHRF1 ctr MBD2: inhibits human UHRF1 binding to methylated oligonucleotide, MBD2 counter-screen; shares compounds with MBD2 inh; TR-FRET; inhibition, % at 4.4 µM; actives 25% (n = 1,000); AID 720530;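 also: UHRF1 SRA domain binding a labeled hemimethylated CpG hairpin DNA; 0% = vehicle only and 100% = reference inhibitor with vehicle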
MBD2 confirm: MBD2-DBD methyl-DNA binding inhibition, TR-FRET confirmation; TR-FRET MBD2-DBD binding to methylated oligonucleotide; inhibition, % at 4.4 µM; shares compounds with MBD2 inh; actives 26% (n = 1,000); in the data active = inhibition above about 14%
* marks the source's active call; other numbers are inactive results; . = not tested or not shown. Rule as the data show it, unless noted: active = inhibition above about 21%; inactive = the rest.

SMILES	MBD2 inh	Arr AP2 block	B2AR ag	Rin1-Abl PPI inh	ABHD5 PLIN5 PPI	UHRF1 binding	ABHD5-PLIN5 conf	HNF4 split-luc	others
COc1cccc(C(c2c(C)[nH]n(-c3ccccc3)c2=O)c2c(C)[nH]n(-c3ccccc3)c2=O)c1OC	17*	25	20	6.4*	5	18	.	.	Rin1 Abl conf=0;GFP quencher=-2;UHRF1 ctr MBD2=2;MBD2 confirm=1
Cn1cnc([N+](=O)[O-])c1S(=O)(=O)Oc1ccc(Cl)cc1	2	37	14	4	73*	-3	85*	104*
C#CC[N+](C)(C)CCCCCCCCCCCC	3	1	1	-2	23*	4	16	6
Clc1ccccc1CSc1nnc(-c2cccnc2)n1Cc1ccco1	1	9	-5	-6	31*	-3	9	12*
c1ccc2cc(Cn3ccc4ccc(-c5ccc6cc[nH]c6c5)cc43)ccc2c1	-3	.	.	.	.	-4	.	.
COC(=O)CCCn1cc(CN2CC=CS2(=O)=O)nn1	11	.	.	.	.	11	.	.
COc1cccc(CNC(=O)C(C)n2ccc3cc(S(=O)(=O)N4CCCC4)ccc32)c1 (stereo not drawn)	-4	-5	3	-1	7	0	.	.
Cc1cc(N2CCOCC2)ccc1/C=C\[N+](=O)[O-]	-3	5	42*	-2	77*	0	97*	99*
CN1C/C(=C/c2ccsc2)C(=O)/C(=C/c2ccsc2)C1	1	10	8	4	56*	-3	79*	66*
CCN(C(=O)CN1C(=O)S/C(=C\C=C\c2ccccc2)C1=O)C1CCS(=O)(=O)C1 (stereo not drawn)	3	37	-9	-1	56*	2	17	22*
COc1cc2c(NCCCCCO)ncnc2c(OC)c1OC	0	.	.	-5	-8	1	.	.
COCCCn1cnc2c(c1=O)c1nc3ccccc3nc1n2-c1ccc(C)cc1	2	0	-13	-1	11	-1	.	.
COC(=O)C[C@@H]1CC[C@H]2[C@@H](COc3ccc(NC(=O)c4ccc(C(F)(F)F)cc4)cc3C(=O)N2C)O1	-11	.	.	.	.	-1	.	.
COc1ccc(S(=O)(=O)/N=C2/C=CC(=O)C(C)=C2C)cc1	.	7	8	-3	16	.	.	.
COc1ccc(C(=O)/C=C/C(=O)N(Cc2ccccc2)C(C(=O)NC2CCCCC2)c2ccncc2)c(O)c1 (stereo not drawn)	-2	14	-9	2	-1	2	.	.
COc1cc(C(=O)/C=C/c2cccnc2)ccc1O	-10	13	22	-1	24*	-3	61*	55*
Nc1ccc(-c2nc3cc([N+](=O)[O-])ccc3o2)cc1	0	-3	-4	-2	4	-8	.	.
CCCCCCCCN1C(=O)[C@@H](CC(=O)NCc2cccc3ccccc23)C[C@@]2(C(=O)OC)C1=C[C@H](COCc1ccccc1)O[C@@H]2C	-4	.	.	.	.	-2	.	.
CCOc1ccc(NC(=O)CN2CCN(CC(=O)c3ccc(OC)c(OC)c3)CC2)cc1	2	3	-10	0	8	-3	.	.
NC(=O)C1=C[C@H](c2coc3ccccc3c2=O)C[C@H](OCCCCO)O1	-1	-5	-1	1	23*	4	2	6
COc1ccc(OC)c(C(=O)/C=C/c2cccnc2)c1	-6	-6	4	1	39*	-1	61*	63*
COC(=O)[C@H]1C[C@@]2(C)c3ccccc3N(S(=O)(=O)c3ccccc3)[C@H]2N1	-3	.	.	.	.	5	.	.
COC(=O)c1ccc(CN2CCC(CO)(Cc3ccccc3Cl)CC2)cc1	5	31	-3	4	-3	-1	.	.
N#CCC[C@@H]1CC[C@]2(CCCN(C(=O)c3cccnc3)C2)O1	-3	.	.	.	.	-1	.	.
Cc1ccc(SC(CC(=O)c2ccc(F)cc2)C(=O)O)cc1 (stereo not drawn)	5	14	-12	2	84*	0	24*	70*
SMILES	MBD2 inh	Arr AP2 block	B2AR ag	Rin1-Abl PPI inh	ABHD5 PLIN5 PPI	UHRF1 binding	ABHD5-PLIN5 conf	HNF4 split-luc	others
CCN(CCCc1ccccc1)CCCc1ccccc1	-3	19	4	1	38*	1	74*	33*
CC[C@@H](C)[C@@H]1CN([C@@H](CN2CCC[C@H]2CN2C(N)=NC[C@@H]2Cc2ccccc2)C(C)C)C(=N)N1CCCC1CCCC1	.	20	1	2	28*	.	10	5
C/C(=N/NC(=O)Nc1ccccc1)c1ccc(C)cc1	0	6	13	2	9	0	.	.
Cc1c(C(Nc2ccccn2)c2ccc(Cl)cc2)c(=O)n(-c2ccccc2)n1C (stereo not drawn)	-1	-8	6	4	-5	-1	.	.
O=C/C(=C\Nc1ccccn1)c1nc2ccccc2o1	-6	48	-11	-4	24*	2	21	27*
N#C/C(=C\c1ccco1)C(=O)NCc1ccccc1	.	2	0	-2	2	.	.	.
COc1ccc(/C=C\C(=O)c2c(O)ccc3c(C)cc(=O)oc23)cc1	-3	18	2	-1	47*	-1	61*	44*
Cc1ccc(N/C=C(\C2OC(=O)c3ccccc32)[N+](=O)[O-])c(C)c1 (stereo not drawn)	2	-15	-7	-1	54*	1	9	34*
Cc1cc(C)c2c(=O)n(CC(=O)Nc3ccc(Cl)cc3)sc2n1	1	28	13	1	76*	4	41*	108*
CCN(CC)CCOCCOc1ccccc1F	2	5	9	0	1	-6	.	.
C[C@@H]1OCN(C)[C@H]2C[C@H]3c4[nH]c5cccc(-c6cccc(F)c6)c5c4CCN3C(=O)[C@@H]12	0	.	.	.	.	0	.	.
COc1ccc(NC(=O)C(c2ccccc2)n2c(=O)c(-c3ccco3)nc3ccccc32)cc1 (stereo not drawn)	-7	.	.	.	23*	0	33*	11
